{"source": "ChEMBL document CHEMBL4725263", "about": "“Discovery of potential dual-target prodrugs of HIV-1 reverse transcriptase and nucleocapsid protein 7” (Bioorg Med Chem Lett, 2020)", "key": {"[1]": {"assay": "(§1) Inhibition of reverse transcriptase/nucleocapsid protein 7 in wild type HIV1 3B infected in human MT4 cells assessed as protection against virus-induced cytopathic effect incubated for 5 days by MTT assay", "format": "cell-based", "settings": "Human immunodeficiency virus 1, 3B, MT4, 120 h", "how_it_was_run": "(§2)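 MT-4 cells infected with HIV-1 IIIB (wild type) or RES056 (K103N/Y181C RT double mutant); 5-day incubation; viability by MTT. EC50 is the concentration giving 50% protection against virus-induced cytotoxicity. CC50 is the concentration cutting viability of mock-infected cultures by 50%. SI is CC50/EC50. Fold resistance is EC50 mutant/EC50 wild type.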"}, "[2]": {"assay": "Inhibition of nucleocapsid protein 7/reverse transcriptase K103N/Y181C double mutant in HIV1 RES056 infected in human MT4 cells assessed as protection against virus-induced cytopathic effect incubated for 5 days by MTT assay", "format": "cell-based", "settings": "Human immunodeficiency virus 1, RES056, MT4, 120 h", "how_it_was_run": "as §2"}, "[3]": {"assay": "Cytotoxicity in mock-infected human MT4 assessed as reduction in cell viability incubated for 5 days by MTT assay", "format": "cell-based", "settings": "mock-infected MT4 cells, time 5 day", "how_it_was_run": "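Mock-infected MT-4 cultures were run alongside the HIV-1 IIIB and RES056 (K103N/Y181C) protection assays and incubated for 5 days. Viability was read by MTT. CC50 is the concentration that cuts viability of the mock-infected cultures by 50%.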"}, "[4]": {"assay": "as §1, with “Selectivity index, ratio of CC50 for cytotoxicity in mock-infected human MT4 cells assessed as reduction in cell viability incubated for 5 days by MTT to EC50 for inhibition” for “Inhibition”", "format": "toxicity, cell-based", "settings": "time 5 day, read-out: Ratio CC50/EC50", "how_it_was_run": "as §2"}, "[5]": {"assay": "Selectivity index, ratio of CC50 for cytotoxicity in mock-infected human MT4 cells assessed as reduction in cell viability incubated for 5 days by MTT to EC50 for inhibition of reverse transcriptase K103N/Y181C double mutant/nucleocapsid protein 7 in HIV1 RES056 infected in human MT4 cells assessed as protection against virus-induced cytopathic effect incubated for 5 days by MTT assay", "format": "toxicity, cell-based", "settings": "time 5 day, read-out: Ratio CC50/EC50", "how_it_was_run": "as §2"}, "[6]": {"test_system": "Human immunodeficiency virus 1", "assay": "Fold resistance, ratio of EC50 for inhibition of reverse transcriptase K103N/Y181C double mutant/nucleocapsid protein 7 in HIV1 RES056 infected in human MT4 cells assessed as protection against virus-induced cytopathic effect incubated for 5 days by MTT assay to EC50 for reverse transcriptase/nucleocapsid protein 7 in wild type HIV1 3B infected in human MT4 cells assessed as protection against virus-induced cytopathic effect incubated for 5 days by MTT assay", "format": "cell-based", "settings": "time 5.0 day", "how_it_was_run": "as §2"}, "[7]": {"assay": "Inhibition of reverse transcriptase/nucleocapsid protein 7 in wild type HIV1 NL4-3 infected in human TZM-bl cells assessed as protection against virus-induced cytopathic effect incubated for 5 days by MTT assay", "format": "cell-based", "settings": "Human immunodeficiency virus 1, NL4-3, TZM-bl, 120 h"}, "[8]": {"assay": "Cytotoxicity in human TZM assessed as reduction in cell viability incubated for 5 days by MTT assay", "format": "cell-based", "settings": "TZM cells, time 5 day", "how_it_was_run": "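Uninfected TZM-bl cells were exposed to compound in parallel with the HIV-1 NL4-3 antiviral assay. CC50 is the concentration that cuts viability by 50%. Each compound was run in at least triplicate, and values were averaged from at least four independent experiments.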"}, "[9]": {"assay": "Selectivity index, ratio of CC50 for cytotoxicity in human TZM-bl assessed as reduction in cell viability incubated for 5 days by MTT to EC50 for inhibition of reverse transcriptase/nucleocapsid protein 7 in wild type HIV1 NL4-3 infected in human TZM-bl cells assessed as protection against virus-induced cytopathic effect incubated for 5 days by MTT assay", "format": "toxicity, cell-based", "settings": "time 5 day, read-out: Ratio CC50/EC50"}, "[10]": {"assay": "Prodrug conversion in human plasma assessed as […] measured after 10 mins at 37 degree C by LC-MS/MS analysis", "format": "ADME, cell-free", "how_it_was_run": "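Prodrug incubated in human plasma (pH 7.4 ± 0.1) at 37 °C for 1 h. Remaining prodrug and formed MT and AZT measured by LC-MS/MS, in triplicate at each time point. Decrease in prodrug plotted against MT formed over the first 10 min with a linear fit.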"}, "[11]": {"assay": "Prodrug conversion in human plasma assessed as enzyme-mediated drug hydrolysis measured after 10 mins at 37 degree C by LC-MS/MS analysis"}}, "data": [{"compound": "NC(=O)CCNC(=O)c1ccccc1S", "values": [{"measurement": "EC50", "setting": "[1]", "value": 5.26, "unit": "µM"}, {"measurement": "EC50", "setting": "[2]", "value": 7.94, "unit": "µM"}, {"measurement": "CC50 at 120 h", "setting": "[3]", "value": 332, "unit": "µM"}, {"measurement": "selectivity ratio at 120 h", "setting": "[4]", "value": 63}, {"measurement": "selectivity ratio at 120 h", "setting": "[5]", "value": 41.9}, {"measurement": "Ratio EC50", "setting": "[6]", "value": 1.5}, {"measurement": "EC50", "setting": "[7]", "value": 2.36, "unit": "µM"}, {"measurement": "CC50 at 120 h", "setting": "[8]", "value": 82.5, "unit": "µM"}, {"measurement": "selectivity ratio at 120 h", "setting": "[9]", "value": "> 34.9"}]}, {"compound": "Cc1cn([C@H]2C[C@H](N=[N+]=[N-])[C@@H](COC(=O)CC(C)(C)CC(=O)OCSc3ccccc3C(=O)NCCC(N)=O)O2)c(=O)[nH]c1=O", "values": [{"measurement": "CC50 at 120 h", "setting": "[3]", "value": "> 194", "unit": "µM"}, {"measurement": "CC50 at 120 h", "setting": "[8]", "value": "> 1.55", "unit": "µM"}]}, {"compound": "Cc1cn([C@H]2C[C@H](N=[N+]=[N-])[C@@H](COC(=O)CCC(=O)OCSc3ccccc3C(=O)NCCC(N)=O)O2)c(=O)[nH]c1=O", "values": [{"measurement": "CC50 at 120 h", "setting": "[3]", "value": 124, "unit": "µM"}, {"measurement": "CC50 at 120 h", "setting": "[8]", "value": "> 1.66", "unit": "µM"}]}, {"compound": "Cc1cn([C@H]2C[C@H](N=[N+]=[N-])[C@@H](CO)O2)c(=O)[nH]c1=O", "note": "[ZIDOVUDINE]", "values": [{"measurement": "EC50", "setting": "[1]", "value": 0.011, "unit": "µM"}, {"measurement": "EC50", "setting": "[2]", "value": 1.2, "unit": "µM"}, {"measurement": "CC50 at 120 h", "setting": "[3]", "value": "> 7.48", "unit": "µM"}, {"measurement": "selectivity ratio at 120 h", "setting": "[4]", "value": "> 645"}, {"measurement": "selectivity ratio at 120 h", "setting": "[5]", "value": "> 6.25"}, {"measurement": "EC50", "setting": "[7]", "value": 0.016, "unit": "µM"}, {"measurement": "CC50 at 120 h", "setting": "[8]", "value": "> 0.374", "unit": "µM"}, {"measurement": "selectivity ratio at 120 h", "setting": "[9]", "value": "> 23.4"}]}, {"compound": "Cc1cn([C@H]2C[C@H](N=[N+]=[N-])[C@@H](COC(=O)CC(C)CC(=O)OCSc3ccccc3C(=O)NCCC(N)=O)O2)c(=O)[nH]c1=O", "note": "(stereo partly specified)", "values": [{"measurement": "CC50 at 120 h", "setting": "[3]", "value": "> 198", "unit": "µM"}, {"measurement": "CC50 at 120 h", "setting": "[8]", "value": "> 1.58", "unit": "µM"}]}, {"compound": "Cc1cn([C@H]2C[C@H](N=[N+]=[N-])[C@@H](COC(=O)CCCC(=O)OCSc3ccccc3C(=O)NCCC(N)=O)O2)c(=O)[nH]c1=O", "values": [{"measurement": "CC50 at 120 h", "setting": "[3]", "value": "> 202", "unit": "µM"}, {"measurement": "CC50 at 120 h", "setting": "[8]", "value": "> 1.62", "unit": "µM"}]}, {"compound": "Cc1cn([C@H]2C[C@H](N=[N+]=[N-])[C@@H](COC(=O)CCCCC(=O)OCSc3ccccc3CNCCC(N)=O)O2)c(=O)[nH]c1=O", "values": [{"measurement": "EC50", "setting": "[1]", "value": 0.042, "unit": "µM"}, {"measurement": "EC50", "setting": "[2]", "value": 1.33, "unit": "µM"}, {"measurement": "CC50 at 120 h", "setting": "[3]", "value": "> 198", "unit": "µM"}, {"measurement": "selectivity ratio at 120 h", "setting": "[4]", "value": "> 4660"}, {"measurement": "selectivity ratio at 120 h", "setting": "[5]", "value": "> 149"}, {"measurement": "Ratio EC50", "setting": "[6]", "value": 31.6}, {"measurement": "EC50", "setting": "[7]", "value": 0.308, "unit": "µM"}, {"measurement": "CC50 at 120 h", "setting": "[8]", "value": "> 1.58", "unit": "µM"}, {"measurement": "selectivity ratio at 120 h", "setting": "[9]", "value": "> 4.76"}, {"measurement": "Drug metabolism", "setting": "[10]", "value": "Metabolite_Detected"}, {"measurement": "Drug metabolism", "setting": "[11]", "value": 100, "unit": "%"}]}]}
